Active and inactive are the calls of the source. No cut-off for these calls is given here.
Tests used:
[1] = n-Octanol-sodium phosphate buffer partition coefficient, log D of the compound at pH 7.4 by shake flask method; assay type: physicochemical
Method in brief: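 Shake flask: [11C]tracer (about 150,000 cpm) was mixed with n-octanol (3.0 g) and 0.1 M sodium phosphate-buffered saline, pH 7.40 (3.0 g). The mix was vortexed 3 min at room temperature and centrifuged 3500 rpm for 5 min; n = 3.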

Thalamus = assay: Biodistribution in Sprague-Dawley rat thalamus assessed as increase in uptake at 0.07 to 0.11 nmol, iv pre-treated with 3 mg/kg of SB269970 measured up to 90 mins by HPLC analysis relative to control; assay type: ADME, organism-based; parameters: dose 3 mg/kg, route intravenous; settings: in vivo
Method in brief: (§1)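 PET blocking study in male Sprague–Dawley rats under isoflurane. SB269970 3 mg/kg, in saline with 10% ethanol and 5% polysorbate 80, was given 1 min before intravenous tracer. A 90-min 3D list-mode scan (350–750 keV) followed. Regional decay-corrected SUV time-activity curves were compared with baseline animals; n = 3 per group.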

[2] = Drug metabolism in Sprague-Dawley rat brain assessed as intact form at 0.07 to 0.11 nmol, iv after 15 mins by HPLC analysis; assay type: ADME, organism-based; settings: read-out: Stability
Method in brief: (§2)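 At 15 and 60 min after intravenous tracer, rat plasma and brain were taken. Brain was homogenized in ice-cold MeCN/H2O (1:1) and centrifuged 15,000 rpm, 2 min, 4 °C. Supernatants were run on radio-HPLC (C18, 4.6 × 250 mm; MeCN/H2O/TFA 4/6/0.05; 1.0 mL/min). Intact fraction = decay-corrected tracer peak area / total peak area × 100.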

[3] = Drug metabolism in Sprague-Dawley rat plasma assessed as intact form at 0.07 to 0.11 nmol, iv after 15 mins by HPLC analysis; assay type: ADME, organism-based; settings: read-out: Stability; method in brief: as §2
Brain [4] = assay: Biodistribution in Sprague-Dawley rat brain at 0.07 to 0.11 nmol, iv after 90 mins by HPLC analysis; assay type: ADME, organism-based; settings: in vivo, 1.5 h
Method in brief: (§3)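 Small-animal PET in male Sprague–Dawley rats (220–240 g, 7 weeks) under isoflurane (5% induction, 1–2% maintenance). A 90-min 3D list-mode emission scan (350–750 keV) started immediately after intravenous tracer injection, framed 4 × 1, 8 × 2, 14 × 5 min. Regional uptake was decay-corrected to injection time and expressed as SUV normalized to injected radioactivity and body weight; n = 3.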

[5] = Drug metabolism in Sprague-Dawley rat brain assessed as intact form at 0.07 to 0.11 nmol, iv after 60 mins by HPLC analysis; assay type: ADME, organism-based; settings: read-out: Stability; method in brief: as §2
Brain [6] = assay: Biodistribution in Sprague-Dawley rat brain at 0.07 to 0.11 nmol, iv after 3 to 5 mins by HPLC analysis; assay type: ADME, organism-based; settings: in vivo; method in brief: as §3
[7] = Drug metabolism in Sprague-Dawley rat plasma assessed as intact form at 0.07 to 0.11 nmol, iv after 60 mins by HPLC analysis; assay type: ADME, organism-based; settings: read-out: Stability; method in brief: as §2
Cerebellum = assay: Biodistribution in Sprague-Dawley rat cerebellum assessed as increase in uptake at 0.07 to 0.11 nmol, iv pre-treated with 3 mg/kg of SB269970 measured up to 90 mins by HPLC analysis relative to control; assay type: ADME, organism-based; parameters: dose 3 mg/kg, route intravenous; settings: in vivo; method in brief: as §1
Hippocampus = assay: Biodistribution in Sprague-Dawley rat hippocampus assessed as increase in uptake at 0.07 to 0.11 nmol, iv pre-treated with 3 mg/kg of SB269970 measured up to 90 mins by HPLC analysis relative to control; assay type: ADME, organism-based; parameters: dose 3 mg/kg, route intravenous; settings: in vivo; method in brief: as §1
Rattus norvegicus = assay: Biodistribution in Sprague-Dawley rat frontal cortex assessed as increase in uptake at 0.07 to 0.11 nmol, iv pre-treated with 3 mg/kg of SB269970 measured up to 90 mins by HPLC analysis relative to control; assay type: ADME, organism-based; parameters: dose 3 mg/kg, route intravenous; settings: in vivo; method in brief: as §1
[8] = molecular target: 5-hydroxytryptamine receptor 7 (Rattus norvegicus) (UniProt P32305); assay: Binding affinity to 5-HT7 in Sprague-Dawley rat pons/medulla at 1 nM after 30 mins by autoradiography; settings: tested as the 11C-labelled form
5-hydroxytryptamine receptor 7 (Rattus norvegicus), sequence (P32305 whole entry): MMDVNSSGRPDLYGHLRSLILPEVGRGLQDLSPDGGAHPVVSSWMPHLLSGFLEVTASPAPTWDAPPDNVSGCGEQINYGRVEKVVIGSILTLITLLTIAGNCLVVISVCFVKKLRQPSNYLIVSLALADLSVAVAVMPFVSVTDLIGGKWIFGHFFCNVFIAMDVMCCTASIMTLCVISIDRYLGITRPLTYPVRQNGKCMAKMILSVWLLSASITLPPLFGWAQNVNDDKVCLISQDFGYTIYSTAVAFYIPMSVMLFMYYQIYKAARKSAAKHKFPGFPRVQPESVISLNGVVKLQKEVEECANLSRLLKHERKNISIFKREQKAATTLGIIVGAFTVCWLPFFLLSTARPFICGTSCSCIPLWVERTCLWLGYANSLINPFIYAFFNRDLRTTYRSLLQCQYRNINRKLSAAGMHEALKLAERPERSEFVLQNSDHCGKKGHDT
Method in brief: (§4)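 Frozen sagittal male Sprague–Dawley rat brain sections were preincubated 3 × 5 min in 50 mM Tris–HCl, pH 7.4, at room temperature. They were then incubated 30 min at room temperature in fresh buffer with 1 nM [11C]tracer, alone or with unlabeled ligand or SB269970 added to define specific binding. Sections were washed 3 × 5 min in cold buffer, dipped in cold water and air-dried. Imaging-plate photo-stimulated luminescence was read in regions of interest; n = 4.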

[9] = molecular target: 5-hydroxytryptamine receptor 7 (Rattus norvegicus) (UniProt P32305); assay: Binding affinity to 5-HT7 in Sprague-Dawley rat brain assessed as reduction in total radioactivity at 1 nM after 30 mins by autoradiography in presence of SB269970; settings: tested as the 11C-labelled form; method in brief: as §4
[10] = molecular target: 5-hydroxytryptamine receptor 7 (Rattus norvegicus) (UniProt P32305); assay: Binding affinity to 5-HT7 in Sprague-Dawley rat brain assessed as reduction in total radioactivity at 1 nM after 30 mins by autoradiography in presence of unlabelled compound; settings: tested as the 11C-labelled form; method in brief: as §4
[11] = molecular target: 5-hydroxytryptamine receptor 7 (Rattus norvegicus) (UniProt P32305); assay: Binding affinity to 5-HT7 in Sprague-Dawley rat straitum at 1 nM after 30 mins by autoradiography; settings: tested as the 11C-labelled form; method in brief: as §4
[12] = molecular target: T1, 5-hydroxytryptamine receptor 1A (Rattus norvegicus) (UniProt P19327); assay: Binding affinity to 5-HT1A in Sprague-Dawley rat frontal cortex after 30 mins by autoradiography; assay type: tissue-based
T1 sequence (whole entry): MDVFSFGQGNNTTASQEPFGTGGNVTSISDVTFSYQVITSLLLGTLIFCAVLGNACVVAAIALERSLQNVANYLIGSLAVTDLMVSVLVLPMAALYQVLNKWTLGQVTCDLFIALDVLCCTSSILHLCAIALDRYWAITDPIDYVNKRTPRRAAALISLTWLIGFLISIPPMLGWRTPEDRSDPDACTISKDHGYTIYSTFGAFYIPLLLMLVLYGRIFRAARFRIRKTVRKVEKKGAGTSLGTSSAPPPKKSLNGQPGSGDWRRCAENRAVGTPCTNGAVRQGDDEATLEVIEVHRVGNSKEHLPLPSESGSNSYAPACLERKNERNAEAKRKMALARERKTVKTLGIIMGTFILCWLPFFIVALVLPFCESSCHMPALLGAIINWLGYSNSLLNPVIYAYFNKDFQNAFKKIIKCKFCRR

[13] = molecular target: 5-hydroxytryptamine receptor 7 (Rattus norvegicus, UniProt P32305); assay: Binding affinity to 5-HT7 in rat brain; assay type: tissue-based
5-hydroxytryptamine receptor 7, sequence (P32305 whole entry): as the sequence (P32305 whole entry) above

[14] = molecular target: 5-hydroxytryptamine receptor 7 (Rattus norvegicus) (UniProt P32305); assay: Binding affinity to 5-HT7 in Sprague-Dawley rat thalamus at 1 nM after 30 mins by autoradiography; settings: tested as the 11C-labelled form; method in brief: as §4
[15] = molecular target: T1, 5-hydroxytryptamine receptor 1A (Rattus norvegicus); assay: Binding affinity to 5-HT1A in Sprague-Dawley rat cerebral cortex at 1 nM after 30 mins by autoradiography; assay type: tissue-based; settings: tested as the 11C-labelled form
[16] = molecular target: T1, 5-hydroxytryptamine receptor 1A (Rattus norvegicus); assay: Binding affinity to 5-HT1A in Sprague-Dawley rat hippocampus at 1 nM after 30 mins by autoradiography; assay type: tissue-based; settings: tested as the 11C-labelled form
[17] = molecular target: 5-hydroxytryptamine receptor 7 (Rattus norvegicus) (UniProt P32305); assay: Binding affinity to 5-HT7 in Sprague-Dawley rat cerebellum at 1 nM after 30 mins by autoradiography; settings: tested as the 11C-labelled form; method in brief: as §4
[18] = molecular target: T1, 5-hydroxytryptamine receptor 1A (Rattus norvegicus); assay: Binding affinity to 5-HT1A in Sprague-Dawley rat hippocampus after 30 mins by autoradiography; assay type: tissue-based

[11CH3]Oc1ccc(-c2ccccc2N2CCNCC2)cc1
logD [1]: 1.67
fold change (FC) (Thalamus): 2
remaining at 0.25 h [2]: 91%
remaining at 0.25 h [3]: 51%
Drug uptake (Brain [4]): 20%
remaining at 1 h [5]: 69%
SUV (Brain [6]): 1.2
remaining at 1 h [7]: 30%
fold change (FC) (Cerebellum): 2
fold change (FC) (Hippocampus): 2
fold change (FC) (Rattus norvegicus): 2

COc1ccc(-c2ccccc2N2CCNCC2)cc1
Activity [8]: Active
Activity [9]: inactive
Activity [10]: inactive
Activity [11]: Active
Bmax [12]: 5 nM
Ki [13]: 2.6 nM
Activity [14]: Active
Activity [15]: inactive
Activity [16]: inactive
Activity [17]: Active
Bmax [18]: 5 nM
